The test system of data set [1] is HCT-116. Put plainly: Induction of apoptosis in human HCT116 cells assessed as early apoptotic cells at 0.5 uM by Annexin-V FITC/propidium iodide staining-based flow cytometry (reference value: 2.8 %). In kind it is functional. A general note: A flow cytometer gives signals particle by particle.
The next data set has as its target Histone deacetylase 11 (Homo sapiens, UniProt Q96DB2). Put plainly: Inhibition of HDAC11 (unknown origin) using biotinylated histone H3 KAc peptide (1 to 21 residues) as substrate by HTRF assay. For orientation: Time-resolved FRET reads energy transfer from a long-lived donor to a nearby acceptor.
Data set [2] has as its target T1, Protein deacetylase HDAC6 (Homo sapiens, UniProt Q9UBN7).
T1 sequence (Q9UBN7 whole entry): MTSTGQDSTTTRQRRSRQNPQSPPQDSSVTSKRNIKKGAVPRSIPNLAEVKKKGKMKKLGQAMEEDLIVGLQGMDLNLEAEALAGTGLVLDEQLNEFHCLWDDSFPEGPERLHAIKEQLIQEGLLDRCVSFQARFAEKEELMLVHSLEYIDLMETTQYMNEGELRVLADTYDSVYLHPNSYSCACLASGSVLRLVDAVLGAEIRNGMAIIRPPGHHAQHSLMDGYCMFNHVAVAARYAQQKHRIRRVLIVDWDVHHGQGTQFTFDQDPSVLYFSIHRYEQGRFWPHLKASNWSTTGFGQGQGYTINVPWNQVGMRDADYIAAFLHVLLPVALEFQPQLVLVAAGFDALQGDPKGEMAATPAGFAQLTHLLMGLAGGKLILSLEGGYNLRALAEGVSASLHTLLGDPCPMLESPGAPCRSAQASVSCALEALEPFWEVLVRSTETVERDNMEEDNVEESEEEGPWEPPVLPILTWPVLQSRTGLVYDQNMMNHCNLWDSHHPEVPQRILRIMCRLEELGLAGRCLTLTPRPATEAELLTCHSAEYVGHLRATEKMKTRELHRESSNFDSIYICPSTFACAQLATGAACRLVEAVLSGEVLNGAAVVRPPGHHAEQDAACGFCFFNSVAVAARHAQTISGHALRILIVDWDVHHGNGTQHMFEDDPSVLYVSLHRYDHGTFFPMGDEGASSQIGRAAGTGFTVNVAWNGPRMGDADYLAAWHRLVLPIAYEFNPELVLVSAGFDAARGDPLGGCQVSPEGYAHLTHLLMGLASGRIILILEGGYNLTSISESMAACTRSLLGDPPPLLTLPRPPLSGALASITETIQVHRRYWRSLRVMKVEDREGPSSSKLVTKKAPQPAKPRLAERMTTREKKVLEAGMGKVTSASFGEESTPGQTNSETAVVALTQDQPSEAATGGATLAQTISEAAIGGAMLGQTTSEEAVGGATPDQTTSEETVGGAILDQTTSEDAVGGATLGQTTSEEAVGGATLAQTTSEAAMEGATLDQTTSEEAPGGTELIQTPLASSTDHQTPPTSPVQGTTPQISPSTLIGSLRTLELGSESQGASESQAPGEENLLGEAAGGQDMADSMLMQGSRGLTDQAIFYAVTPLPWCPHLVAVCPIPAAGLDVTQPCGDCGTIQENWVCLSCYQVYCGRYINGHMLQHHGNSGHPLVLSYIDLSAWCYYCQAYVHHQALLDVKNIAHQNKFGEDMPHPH
Put plainly: Inhibition of HDAC6 (unknown origin) using biotinylated histone H3 KAc peptide (1 to 21 residues) as substrate by HTRF assay.

The test system of data set [3] is HCT-116. Briefly: Induction of apoptosis in human HCT116 cells assessed as apoptotic cells at 0.2 uM by Annexin-V FITC/propidium iodide staining-based flow cytometry (reference value: 6.3 +/- 0.4 %). The data set is classed as functional.
The subject of data set [4] is HCT-116. Put plainly: Induction of apoptotic cell death in human HCT116 cells by Annexin-V FITC/propidium iodide staining-based flow cytometry. The data set is classed as functional.
Data set [5] deals with T2, Bromodomain-containing protein 4 (Homo sapiens, UniProt O60885). Put plainly: Inhibition of BRD4 in human HCT116 cells transfected with ATG5 siRNA assessed as activation of AMPK-alpha at 0.5 uM by Western blot analysis. In kind it is cell-based. The method, boiled down: (§1)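 HCT-116 cells first transfected with ATG5 siRNA or scramble siRNA; after silencing, exposed to 0.5 µM test agent or normal saline, then ATG5, AMPKα, p-AMPKα, p62 and LC3 protein assessed by western blot.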
(A western blot detects proteins with antibodies after separation by electrophoresis.)

Data set [6] concerns the target T2, Bromodomain-containing protein 4. Briefly: Inhibition of BRD4 in human HCT116 cells transfected with ATG5 siRNA assessed as induction of autophagy by measuring p62 degradation at 0.5 uM by Western blot analysis. In kind it is cell-based. The method, boiled down: as §1
Data set [7] is described as follows: Oral bioavailability in Sprague-Dawley rat at 30 mg/kg measured up to 1440 mins by UPLC-QTOF/MS analysis. The data set is classed as ADME, organism-based. Particulars: in vivo.
The species entered for a further data set is Homo sapiens. Put plainly: Inhibition of BRD4/HDAC in human HCT116 cells assessed as inhibition of IL6-JAK-STAT3 signaling pathway by measuring decrease in JAK1 expression at 0.5 uM after 24 hrs by Western blot analysis. In kind it is cell-based. A digest of the protocol:
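HCT-116 cells treated 24 h with 0.5 µM, 5.0 µM or 10 µM test agent depending on compound; OSMR, LIFR and downstream pathway proteins detected by western blot.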

The structures appear in SMILES notation. Calls of active or inactive are those of the source. No cut-off for these calls is given here. Where only a bound is given, the exact number is not on record here.

Chain of Histone deacetylase 11 (Q96DB2 whole entry, the tested form may be a part): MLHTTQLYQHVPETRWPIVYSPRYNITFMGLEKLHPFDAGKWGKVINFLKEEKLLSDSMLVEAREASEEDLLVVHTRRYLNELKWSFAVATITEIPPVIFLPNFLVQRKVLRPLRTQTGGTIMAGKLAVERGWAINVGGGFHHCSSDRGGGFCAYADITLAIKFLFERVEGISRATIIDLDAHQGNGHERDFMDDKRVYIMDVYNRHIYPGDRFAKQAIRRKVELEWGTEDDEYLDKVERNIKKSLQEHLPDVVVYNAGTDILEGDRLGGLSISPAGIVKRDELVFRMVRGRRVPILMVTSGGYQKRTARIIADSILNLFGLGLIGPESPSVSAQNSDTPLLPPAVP

Regarding `Cc1cc(-c2nc3sc4c(c3c(=O)[nH]2)CCN(C)C4)cc(C)c1OCCCCCC(=O)NO`, the Activity in the data set on HCT-116 [1] is 9.54%; in the data set on HCT-116 [3] it was 33.2%; in the data set on HCT-116 [4] it was “Dose-dependent effect”. In addition, the IC50 is greater than 10 µM against Histone deacetylase 11 and 0.073 µM in data set [2]. Further, the inhibition result (in data set [5]; in the data set listed under Homo sapiens) was “Active” each time. Moreover, the inhibition result in data set [6] was “inactive”. This compound also had a bioavailability in data set [7] of 40.5%.

A word on the IC50: it is the concentration needed to halve the response being measured. One may read the bioavailability as dose-corrected exposure relative to a reference, in per cent.

The values are drawn from ChEMBL document CHEMBL4342471, “Discovery of Thieno[2,3-d]pyrimidine-Based Hydroxamic Acid Derivatives as Bromodomain-Containing Protein 4/Histone Deacetylase Dual Inhibitors Induce Autophagic Cell Death in Colorectal Carcinoma Cells” (J Med Chem, 2020).
